bIAP act: intestinal alkaline phosphatase (bovine) activation; activation factor at 20 µM; purified bovine IAP, CDP-star luminescence, 30 min; hits give high values; fold of DMSO-control signal, blank-subtracted; 0.17% of 200,000 active;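 active = activation factor of 2 or more at 20 µM, a signal rise over negative controls twice the positive control's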
hIAP act: human IAP activation; P09923; activation factor at 10 µM; 0.16% of 330,000 active; purified human IAP, CDP-Star luminescence, 30 min; hits give high values; 1 = vehicle-only enzyme, 0 = enzyme-free background;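 active = activation factor of the enzyme at least 2-fold when tested at 20 µM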
Target sequence (P09923 whole entry, looked up): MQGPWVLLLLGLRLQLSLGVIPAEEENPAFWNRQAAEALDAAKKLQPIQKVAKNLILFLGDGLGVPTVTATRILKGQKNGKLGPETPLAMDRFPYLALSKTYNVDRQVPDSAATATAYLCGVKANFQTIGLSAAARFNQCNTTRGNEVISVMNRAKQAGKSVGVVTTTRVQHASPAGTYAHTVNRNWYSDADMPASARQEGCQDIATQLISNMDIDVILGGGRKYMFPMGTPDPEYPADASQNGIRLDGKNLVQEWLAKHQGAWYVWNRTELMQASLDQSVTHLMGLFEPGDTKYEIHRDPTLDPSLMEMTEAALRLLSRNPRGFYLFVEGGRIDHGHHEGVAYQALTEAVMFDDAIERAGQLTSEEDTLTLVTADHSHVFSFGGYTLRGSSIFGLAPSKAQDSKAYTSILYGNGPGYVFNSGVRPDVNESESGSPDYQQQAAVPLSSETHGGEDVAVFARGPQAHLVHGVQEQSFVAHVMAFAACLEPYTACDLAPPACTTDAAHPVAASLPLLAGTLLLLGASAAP
hIAP block: blocks human intestinal alkaline phosphatase | P09923 | purified IAP, CDP-Star luminescence, 30 min | inhibition, % at 10 µM | 0.12% of 330,000 active;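 active = inhibition reaching a set limit with compound at 10 µM in the primary screen, cut at about 35% in these data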;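 note: plate controls were DMSO wells with enzyme for no effect and no-enzyme buffer wells for full effect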
mIAP block: blocks mouse intestinal alkaline phosphatase. purified mouse IAP, CDP-Star luminescence, 30 min. inhibition, % at 10 µM. 0.2% of 330,000 active;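 active = inhibition of at least 40% at 10 µM in the primary screen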;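 note: plate controls were DMSO with enzyme for no effect and no enzyme wells for full effect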
bIAP inhibitor: intestinal alkaline phosphatase (bovine) inhibition | purified bovine IAP, CDP-star luminescence, 30 min | 190,000 tested, under 10 active | inhibition, % at 20 µM | AID 1019;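 active = over 50% inhibition of intestinal alkaline phosphatase at 20 µM in the single-dose screen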
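System: purified bovine intestinal alkaline phosphatase (IAP) enzyme; Input: IAP diluted 1/65,000,000 in the well; Measured by: CDP-star luminescence signal; Compound dosing: 20 µM single dose; Incubation: 30 min reaction at room temperature.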
mIAP act: mouse IAP activation. AID 2805. 0.24% of 330,000 active. muIAP, CDP-Star luminescence, 30 min; hits give high values; 1 = vehicle-only enzyme signal, 0 = enzyme-free wells. activation factor at 10 µM;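 active = activation factor of at least 2 at 20 µM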
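Assay system: mouse IAP enzyme; Reagent: CDP-Star chemiluminescent phosphatase substrate; Compound: DMSO-dissolved test compounds; Incubation: 30 min, room temperature; Technique: luminescence from enzymatic CDP-Star hydrolysis; Controls: DMSO-only wells and no-enzyme negative control.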
hIAP act confirm: human IAP activation confirmation; shares compounds with hIAP act; purified IAP, CDP-Star luminescence, 30 min; hits give low values; activation (%Activity, negative = activation), % at 8.3 µM; AID 434926; 10% of 880 active;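 active = at least twofold enzyme activation in any of six single-dose repeats, which the averaged readout prints as negative percent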
The depositor's hits bear a star; / = no result shown. Most compounds without a hit are left out; they make up all but 0.79% or so of the library.

SMILES | bIAP act | hIAP act | hIAP block | mIAP block | bIAP inhibitor | mIAP act | hIAP act confirm
c1ccc2c3c(cc(N4CCOCC4)c2c1)OC1(N2CCOCC2)CCCCC1O3 (stereo unspecified) | 1.1 | 0.15 | 85.0* | 10.2 | -8.5 | 0.898 | -4.6
C#CCOCCOCCOCCNc1nc(N2CCN(C(=O)CCCCCCCCCCNC(=O)Cn3cc(C[C@@H](C)O)nn3)CC2)nc(N2CCN(C(=O)CCCCCCCCCCNC(=O)[C@H](CCCCN)n3cc(CCCC(=O)O)nn3)CC2)n1 | / | 1.08 | -8.1 | -8.8 | / | 1.09 | /
O=C(NCc1ccccc1Cl)C(=O)c1cn(CC(=O)N2CCOCC2)c2ccccc12 | / | 1.21 | -21.0 | 2.8 | / | 0.972 | /
CCOc1cc(/C=N/NC(=O)C(=O)N/N=C/c2ccc(O)c(OCC)c2)ccc1O | / | 0.618 | 38.1* | 18.2 | / | 0.818 | -47.6*
COCCNC(=S)N=Nc1c(O)[nH]c2ccc([N+](=O)[O-])cc12 | / | 2.41* | -141.1 | 18.2 | / | 0.818 | -40.3
O=C(NCc1ccccn1)C(=O)N/N=C/c1ccccc1O | / | 2.98* | -198.1 | 3.7 | / | 0.963 | 2.6
CCn1c2ccccc2c2cc(/C=N/n3c(-c4cc(C)[nH]n4)n[nH]c3=S)ccc21 | / | 2.06* | -106.3 | -9.2 | / | 1.09 | 14.3
Cc1cc(C)c(-n2c(SCC(=O)N3CCOCC3)n[nH]c2=O)c(C)c1 | / | 1.03 | -3.4 | -0.3 | / | 1 | /
O=C1/C(=C/c2ccc(O)cc2)SC(=S)N1CC1CCCO1 (stereo unspecified) | / | 0.62 | 38.0* | 30.9 | / | 0.691 | 12.5
CCOc1ccc(C2NC(=O)C(C#N)=C(S)N2c2ccc(C)cc2)cc1OC (stereo unspecified) | 0.9 | 2.03* | -103.0 | 14.1 | 6.9 | 0.859 | -77.3
C/C(=N\N(Cc1ccccc1)c1ccccc1)c1ccncc1 | 0.6 | 0.611 | 38.9* | 15.0 | 43.2 | 0.85 | -62.6
CC(=O)NC(=S)NNC(=O)C(c1ccccc1)c1ccccc1 | 2* | 2.03* | -103.4 | -5.1 | -98.9 | 1.05 | 7.2
O=C(NCc1ccccn1)c1ccc(OC2CCN(Cc3cccs3)CC2)cc1 | / | 1.12 | -12.3 | -6.9 | / | 1.07 | /
CCCOC(=O)c1ccc(Oc2c(-c3ccc(O)cc3O)n[nH]c2C)cc1 | 1.5 | 2.32* | -131.8 | -12.4 | -47.8 | 1.12 | -61.6
C[C@@H](NC(=O)c1[nH]cnc1C(=O)Nc1ccon1)c1ccccc1 | / | 2.07* | -107.0 | 13.6 | / | 0.864 | -80.0*
COc1ccc2c(c1OC)C(=O)N(c1cccc(NC(C)=O)c1)C2 | / | 1.07 | -6.9 | 4.2 | / | 0.958 | /
O=C1/C(=C/c2ccc(F)cc2)SC(=S)N1N1CCOCC1 | / | 0.876 | 12.4 | 4.2 | / | 0.958 | /
O=C(C1CCN(S(=O)(=O)c2ccccc2)CC1)N1CCOCC1 | 0.9 | 0.596 | 40.4* | 9.0 | 9.8 | 0.91 | -26.2
Nc1ccc(C(=O)OCC(=O)N2c3ccccc3Sc3ccccc32)cc1[N+](=O)[O-] | 1 | / | / | / | -1.5 | / | /
C[C@H](NC(=O)c1nc[nH]c1C(=O)N1CCc2ccccc2C1)C(=O)OC(C)(C)C | / | 2.71* | -170.5 | -14.5 | / | 1.15 | -56.9
COc1ccc(-c2nnc(SCC(=O)N3CCOCC3)n2C)cc1OC | 0.9 | 2.27* | -127.0 | -0.5 | 10.3 | 1 | 4.9
O=C(c1cccs1)N1CCc2ccccc21 | 0.9 | 2.19* | -118.8 | -6.1 | 7.2 | 1.06 | 4.4
CN(C(=O)c1ccncc1)c1ccccc1 | / | 1.06 | -6.3 | -0.2 | / | 1 | /
C#CC(CC)(CC)NC(=O)Nc1ccccc1C(=O)OC | 1.1 | 0.614 | 38.6* | 11.8 | -5.7 | 0.882 | -4.3
Cc1ccccc1C(=O)N1CCC(C(=O)Nc2cccc(F)c2)CC1 | 1.1 | 1.16 | -15.8 | -9.0 | -12.5 | 1.09 | /
CCCCNC(=O)CCC(=O)NNc1nc2ccccc2c2nc(C)nn12 | 0.8 | 2.54* | -153.5 | 21.7 | 22.2 | 0.783 | 8.4
Cc1ccc(CN2CCC(C(=O)Nc3cccc(-c4cccc(F)c4)c3)CC2)o1 | / | 2.21* | -121.5 | -142.4 | / | 2.42* | 2.3
COc1ccc(Nc2nnc(SCC3CCCO3)s2)cc1 (stereo unspecified) | 0.9 | 1.05 | -5.4 | -13.9 | 6.7 | 1.14 | /
Cc1ccc(S(=O)(=O)NCC(=O)NNC(=O)c2ccccc2Cl)cc1C | / | 2.21* | -121.2 | 27.5 | / | 0.725 | -8.6

Screens: PubChem, Sanford-Burnham Center for Chemical Genomics
